pIC50: −log10 of the molar value. Calls of active or inactive are those of the source. No cut-off for these calls is given here.
Experiments:
[1] = system: SH-SY5Y; experiment: Antiproliferative activity against human SH-SY5Y cells after 72 hrs by MTT assay; assay type: functional, cell-based
[2] = system: HepG2; experiment: Antiproliferative activity against human HepG2 cells at 10 uM after 24 hrs by MTT assay realtive to control; assay type: functional
Method in brief: (§1)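 MTT assay in triplicate wells. Cells (2 × 10^3/well) were attached 24 h, then treated at 0.1, 1, 10, 50 or 100 µM for 24, 48 or 72 h. MTT added for 4 h, SDS solubilisation, absorbance at 570/650 nm. Inhibition = 1 − (OD treated − blank)/(OD control − blank). Reported as mean ± SD of three independent experiments.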

[3] = system: HepG2; experiment: Antiproliferative activity against human HepG2 cells at 0.1 uM after 48 hrs by MTT assay realtive to control; assay type: functional; method in brief: as §1
[4] = system: A549; experiment: Antiproliferative activity against human A549 cells at 10 uM after 24 hrs by MTT assay relative to control; assay type: functional; method in brief: as §1
[5] = system: A549; experiment: Antiproliferative activity against human A549 cells at 0.1 uM after 48 hrs by MTT assay relative to control; assay type: functional; method in brief: as §1
[6] = system: A549; experiment: Antiproliferative activity against human A549 cells at 1 uM after 48 hrs by MTT assay relative to control; assay type: functional; method in brief: as §1
[7] = system: A549; experiment: Antiproliferative activity against human A549 cells at 1 uM after 72 hrs by MTT assay relative to control; assay type: functional; method in brief: as §1
[8] = system: A549; experiment: Antiproliferative activity against human A549 cells at 50 uM after 72 hrs by MTT assay relative to control; assay type: functional; method in brief: as §1
[9] = system: A549; experiment: Antiproliferative activity against human A549 cells at 100 uM after 72 hrs by MTT assay relative to control; assay type: functional; method in brief: as §1
[10] = system: HepG2; experiment: Antiproliferative activity against human HepG2 cells after 24 hrs by MTT assay; assay type: functional, cell-based; settings: HepG2, 24 h
Method in brief: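 MTT read-out. Cells seeded at 2 × 10^3/well, attached 24 h at 37 °C in 5% CO2, then exposed to 0.1–100 µM for 24, 48 or 72 h. MTT for 4 h, formazan dissolved in 10% SDS/NH4Cl for 10 h, absorbance at 570 nm corrected at 650 nm. % inhibition computed against untreated and blank wells. IC50 is the mean of at least three independent experiments.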

[11] = target: T1, Epidermal growth factor receptor (Homo sapiens, UniProt P00533); assay type: cell-based, HEK293
T1 sequence (P00533 whole entry): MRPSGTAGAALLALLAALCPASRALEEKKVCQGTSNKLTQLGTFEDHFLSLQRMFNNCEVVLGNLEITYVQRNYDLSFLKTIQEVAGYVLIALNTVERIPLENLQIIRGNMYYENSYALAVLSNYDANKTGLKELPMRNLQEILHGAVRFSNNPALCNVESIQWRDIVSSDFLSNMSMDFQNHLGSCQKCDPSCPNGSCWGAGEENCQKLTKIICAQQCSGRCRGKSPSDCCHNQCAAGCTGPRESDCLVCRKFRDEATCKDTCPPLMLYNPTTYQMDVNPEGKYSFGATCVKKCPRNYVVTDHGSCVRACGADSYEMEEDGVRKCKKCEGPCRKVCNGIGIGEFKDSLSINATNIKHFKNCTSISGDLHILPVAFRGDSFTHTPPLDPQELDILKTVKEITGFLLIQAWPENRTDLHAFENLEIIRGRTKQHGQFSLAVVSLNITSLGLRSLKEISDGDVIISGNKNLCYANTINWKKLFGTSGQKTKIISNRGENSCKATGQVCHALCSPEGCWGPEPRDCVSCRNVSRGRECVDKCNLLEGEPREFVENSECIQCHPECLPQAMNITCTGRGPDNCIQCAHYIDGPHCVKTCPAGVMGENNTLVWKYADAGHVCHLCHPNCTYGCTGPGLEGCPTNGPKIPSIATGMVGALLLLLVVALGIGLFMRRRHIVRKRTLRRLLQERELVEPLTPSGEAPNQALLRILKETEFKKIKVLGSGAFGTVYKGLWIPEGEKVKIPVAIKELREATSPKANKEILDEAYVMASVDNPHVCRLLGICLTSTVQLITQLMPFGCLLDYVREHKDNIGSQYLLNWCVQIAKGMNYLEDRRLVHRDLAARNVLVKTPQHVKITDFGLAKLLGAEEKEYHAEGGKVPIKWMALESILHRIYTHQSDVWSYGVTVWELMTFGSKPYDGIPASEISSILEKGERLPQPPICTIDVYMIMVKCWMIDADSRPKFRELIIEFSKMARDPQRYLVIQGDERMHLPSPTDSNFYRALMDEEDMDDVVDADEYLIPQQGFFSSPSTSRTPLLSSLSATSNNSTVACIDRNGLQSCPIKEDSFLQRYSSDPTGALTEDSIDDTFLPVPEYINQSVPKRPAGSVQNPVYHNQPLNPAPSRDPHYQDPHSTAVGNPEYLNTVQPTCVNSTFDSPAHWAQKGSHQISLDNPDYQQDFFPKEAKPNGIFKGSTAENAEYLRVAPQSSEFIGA

[12] = system: HepG2; experiment: Cytotoxicity against human HepG2 cells at 2.5 uM after 48 hrs by LDH release assay (reference value: 100%); assay type: functional
Method in brief: (§2)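 LDH release. HepG2 cells at 1.0 × 10^5/well were incubated 24 h at 37 °C, then treated at 2.5–40 µM for 48 h. Cells lysed with 2% lysate for 1 h gave the full-release (100%) reference; medium-only cells were the low control. LDH in the supernatant was measured per kit. Triplicates, three independent repeats.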

[13] = system: HepG2; experiment: Cytotoxicity against human HepG2 cells at 10 uM after 48 hrs by LDH release assay (reference value: 100%); assay type: functional; method in brief: as §2
[14] = system: HepG2; experiment: Cytotoxicity against human HepG2 cells at 20 uM after 48 hrs by LDH release assay (reference value: 100%); assay type: functional; method in brief: as §2
[15] = system: HepG2; experiment: Cytotoxicity against human HepG2 cells at 40 uM after 48 hrs by LDH release assay (reference value: 100%); assay type: functional
Method in brief: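 HepG2 seeded at 1.0 × 10^5 cells/well, grown 24 h at 37 °C in 5% CO2, then dosed for 48 h. LDH in supernatant read on plate reader per kit. Maximal release (100% cytotoxicity) came from lysis with 2% (V/V) lysate for 1 h at 37 °C; medium-only cells served as natural release. Triplicate, three independent runs.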

[16] = system: HepG2; experiment: Cell cycle arrest in human HepG2 assessed as accumulation at G0/G1 phase at 2.5 uM after 48 hrs by propidium iodide-staining based flow cytometry (reference value: 69.40%); assay type: functional
Method in brief: (§3)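 HepG2 cells at 5.0 × 10^5/well were grown 24 h, then treated at 0, 2.5, 5.0 or 10.0 µM for 48 h alongside medium-only wells. Cells fixed in 70% ice-cold ethanol for ≥24 h, treated with RNase A at 37 °C for 30 min, then stained with propidium iodide for 30 min at 4 °C in the dark. DNA content read by flow cytometry. Average of at least three experiments.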

[17] = system: HepG2; experiment: Cell cycle arrest in human HepG2 assessed as accumulation at G2/M phase at 10 uM after 48 hrs by propidium iodide-staining based flow cytometry (reference value: 9.13%); assay type: functional; method in brief: as §3
[18] = system: HepG2; experiment: Induction of apoptosis in human HepG2 cells assessed as viable cells at 5 uM after 48 hrs by Annexin V-FITC/propidium iodide double staining-based flow cytometry (reference value: 86.4%); assay type: functional; settings: HepG2, 48 h, read-out: Activity
[19] = system: HepG2; experiment: Induction of apoptosis in human HepG2 cells assessed as late apoptotic cells at 10 uM after 48 hrs by Annexin V-FITC/propidium iodide double staining-based flow cytometry (reference value: 4.3%); assay type: functional
[20] = system: HepG2; experiment: Induction of apoptosis in human HepG2 cells assessed as nuclear fragmentation at 2.5 to 20 uM after 48 hrs by Hoechst 33342/propidium iodide double staining based laser scanning confocal microscopy; assay type: functional, cell-based
Method in brief: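 HepG2 plated at 5.0 × 10^4 cells/well in DMEM with 10% FBS, 24 h at 37 °C, then treated 48 h (2.5–20 µM). After two ice-cold PBS washes, cells were stained with Hoechst 33342/PI mixed 1:1 for 30 min at 37 °C in the dark, washed three times, and imaged by laser scanning confocal microscopy at 200×.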

[21] = system: HepG2; experiment: Induction of mitochondrial membrane potential loss in human HepG2 cells assessed as mitochondrial membrane potential levels at 10 uM after 48 hrs by rhodamine-123 dye based FACS analysis (reference value: 90.4%); assay type: functional
[22] = system: HepG2; experiment: Induction of apoptosis in human HepG2 cells assessed as intracellular free Ca2+ levels at 2.5 uM after 48 hrs by FL1 channel/FACS analysis (reference value: 14.2%); assay type: functional
Method in brief: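 HepG2 seeded at 5.0 × 10^5 cells/mL, 24 h at 37 °C in 5% CO2, then treated 48 h (2.5–20 µM). Harvested cells were washed in ice-cold PBS and loaded with 4 µM Fluo-3/AM for 30 min. After trypsinizing, they were washed twice and resuspended in HEPES, and fluorescence was measured in the FL-1 channel by flow cytometry. Values are averages of at least three independent experiments.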

[23] = system: HepG2; experiment: Induction of apoptosis in human HepG2 cells assessed as caspase-3 activity at 2.5 uM after 48 hrs by colorimetric assay relative to control; assay type: functional
Method in brief: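 After 48 h treatment, HepG2 were rinsed in ice-cold PBS and lysed 1–1.5 h on ice in buffer with 1% DTT. Lysate was spun at 10,000×g for 1 min at 4 °C; supernatant protein was measured by Bradford. Supernatant was mixed with 2× reaction buffer (1% DTT) plus caspase-3 chromogenic peptide substrate, held 4 h at 37 °C, and read at 405 nm.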

[24] = target: T1, Epidermal growth factor receptor; settings: HEK293, at 10 pM
[25] = target: T1, Epidermal growth factor receptor; settings: HEK293, at 0.01 µM

- pIC50 [1]: 5.11
- pIC50 [10]: 4.89
- pIC50 [11]: 8.44
- inhibition [24]: 17.9%
- inhibition [25]: 61.8%
SMILES: COc1cc2c(Nc3ccc(C#N)cc3)ncnc2cc1OCCCN1CCC(c2ccccc2)CC1
- Activity [2]: 63.5%
- Activity [3]: 5.7%
- Activity [4]: 24.7%
- Activity [5]: 1.3%
- Activity [6]: 2.9%
- Activity [7]: 1.5%
- Activity [8]: 86.6%
- Activity [9]: 95.5%
- Activity [12]: 39.65%
- Activity [13]: 69.27%
- Activity [14]: 52.94%
- Activity [15]: 41.17%
- Activity [16]: 67.07%
- Activity [17]: 9.57%
- viability at 5 µM [18]: 17.3%
- Activity [19]: 0.1%
- Activity [20]: Active
- Activity [21]: 84%
- Activity [22]: 41.7%
- Activity [23]: 138%

From ChEMBL document CHEMBL4130355, “Development of a series of novel 4-anlinoquinazoline derivatives possessing quinazoline skeleton: Design, synthesis, EGFR kinase inhibitory efficacy, and evaluation of anticancer activities in vitro” (Eur J Med Chem, 2017)
